Assay results reported in ChEMBL document CHEMBL1135355, “Synthesis of novel water soluble benzylazolium prodrugs of lipophilic azole antifungals” (Bioorg Med Chem Lett, 2002).

What was measured:
[1] = Conversion rate of the prodrug in human plasma; assay type: ADME, cell-free
In short: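 Disappearance of prodrug through ester hydrolysis was followed, and the rate was expressed as half-life (T1/2, min).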

[2] = Solubility of the prodrug in water was determined; assay type: physicochemical; settings: buffer
Rattus norvegicus [3] = test: Effective dose required to inhibit the pulmonary […] infection was determined in rat by intravenous administration; assay type: functional
In short: (§1)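 Pulmonary A. fumigatus CF437 model in male Fisher rats immunosuppressed with cortisone acetate before infection. Dosed twice on the first day and once daily over the following 4 days, iv or po as the line states. ED50 determined on day 14.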

Rattus norvegicus [4] = test: Effective dose required to inhibit the pulmonary […] infection was determined in rat by peroral administration; assay type: functional; settings: po; in short: as §1
Rattus norvegicus [5] = test: Effective dose required to inhibit the systemic […] infection was determined in rat by intravenous administration; assay type: functional
In short: (§2)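 Systemic A. fumigatus CF437 infection in male Fisher rats. Treatment twice on day 1, then once daily for the next 4 days, iv or po as the line states. ED50 taken on day 14.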

Rattus norvegicus [6] = test: Effective dose required to inhibit the systemic […] infection was determined in rat by peroral administration; assay type: functional; settings: po; in short: as §2
Rattus norvegicus [7] = test: Effective dose required to inhibit the systemic Candida albicans infection was determined in rat by peroral administration; assay type: functional; settings: po
In short: (§3)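 Male Fisher rats infected systemically with C. albicans ATCC48130. Dosing at 0, 4, 24 and 48 h post-infection, given iv or po as the line states. ED50 derived on day 14.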

Rattus norvegicus [8] = test: Effective dose required to inhibit the systemic Candida albicans infection was determined in rat by intravenous administration; assay type: functional; in short: as §3

Row | SMILES | T1/2 [1] [h] | Solubility [2] [µg/mL] | ED50 (Rattus norvegicus [3]) [µmol/kg] | ED50 (Rattus norvegicus [4]) [µmol/kg] | ED50 (Rattus norvegicus [5]) [µmol/kg] | ED50 (Rattus norvegicus [6]) [µmol/kg] | ED50 (Rattus norvegicus [7]) [µmol/kg] | ED50 (Rattus norvegicus [8]) [µmol/kg]
1 | Cc1cc(C[n+]2cnn(C[C@](O)(c3ccc(F)cc3F)[C@@H](C)c3nc(-c4ccc(C#N)cc4)cs3)c2)cc(C)c1OC(=O)[C@@H]1CCCN1.O=C(O)C(F)(F)F.[Br-] | 2.1 | > 5000 | 17 | 18 | > 35 | > 55 | < 2.1 | 3.5
2 | CNCC(=O)Oc1c(C)cc(C[n+]2cnn(C[C@](O)(c3ccc(F)cc3F)[C@@H](C)c3nc(-c4ccc(C#N)cc4)cs3)c2)cc1C.Cl.[Br-] | < 0.033 | 49000 | 8 | 17 | 17 | 19 | 4.7 | 4.6
3 | C[C@@H](c1nc(-c2ccc(C#N)cc2)cs1)[C@](O)(Cn1cncn1)c1ccc(F)cc1F [RAVUCONAZOLE] | – | < 1 | – | 19 | – | 11 | 1.6 | –
